Ki and IC50 data for 13 molecules are collected here from ChEMBL document CHEMBL1134315 (J Med Chem, 2001).

One experiment has as its target Cannabinoid receptor 2 (Homo sapiens, UniProt P34972). As to the kind of experiment: Binding affinity to human CB2 cannabinoid receptor using [3H]CP-55940 in HEK293 EBNA transfected cells. It counts as cell-based.
For experiment [1], the target named is Transient receptor potential cation channel subfamily V member 1 (Rattus norvegicus, UniProt O35433). As to the kind of experiment: Binding affinity to vanilloid VR1 receptor using [3H]resiniferatoxin ([3H]-RTX) in rat spinal cord membranes. The experiment is classed as cell membranes, Membrane. The procedure, abridged: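 Radioligand displacement binding used these systems: CB1, rat cerebellum membranes with [3H]WIN55212-2; CB2, HEK293EBNA cells transfected with the human CB2 receptor, with [3H]CP55940; VR1, rat spinal cord membranes with [3H]RTX. Ki values come from two independent experiments, each run in triplicate, and are reported as mean ± standard error.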
Sequence of Transient receptor potential cation channel subfamily V member 1 (O35433 whole entry): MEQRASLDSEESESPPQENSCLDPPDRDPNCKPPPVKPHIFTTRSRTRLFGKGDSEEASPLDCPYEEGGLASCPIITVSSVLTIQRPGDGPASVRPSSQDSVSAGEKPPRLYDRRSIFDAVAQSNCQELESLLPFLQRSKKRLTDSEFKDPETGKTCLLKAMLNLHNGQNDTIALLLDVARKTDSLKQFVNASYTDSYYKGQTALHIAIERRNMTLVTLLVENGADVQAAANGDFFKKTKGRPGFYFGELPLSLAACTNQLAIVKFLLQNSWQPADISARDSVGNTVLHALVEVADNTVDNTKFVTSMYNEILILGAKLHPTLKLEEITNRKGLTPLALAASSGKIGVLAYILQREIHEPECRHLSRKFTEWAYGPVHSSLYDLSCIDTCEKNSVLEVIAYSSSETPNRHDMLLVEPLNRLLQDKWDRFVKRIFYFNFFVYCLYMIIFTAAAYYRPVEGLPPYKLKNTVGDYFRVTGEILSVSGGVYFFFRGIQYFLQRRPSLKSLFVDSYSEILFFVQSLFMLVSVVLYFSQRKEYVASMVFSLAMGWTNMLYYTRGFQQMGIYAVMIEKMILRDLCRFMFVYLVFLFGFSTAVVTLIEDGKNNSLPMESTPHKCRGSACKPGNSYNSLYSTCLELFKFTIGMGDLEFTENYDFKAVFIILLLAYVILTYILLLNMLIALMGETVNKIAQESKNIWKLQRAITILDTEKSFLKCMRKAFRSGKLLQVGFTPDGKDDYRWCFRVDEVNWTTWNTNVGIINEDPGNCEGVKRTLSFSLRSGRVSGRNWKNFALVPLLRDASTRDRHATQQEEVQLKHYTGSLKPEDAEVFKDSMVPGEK

Experiment [2] deals with U-937. As to the kind of experiment: Ability to inhibit [3H]anandamide uptake in human lymphoma U937 cells; inactive. The experiment is classed as functional, cell-based.
The next experiment addresses Cannabinoid receptor 1 (Rattus norvegicus, UniProt P20272). As to the kind of experiment: Binding affinity to CB1 cannabinoid receptor using [3H]WIN-55212-2 in rat cerebellum membranes. The experiment is classed as cell membranes, Membrane.
The subject of experiment [3] is U-937. As to the kind of experiment: Ability to inhibit [3H]anandamide uptake in human lymphoma U937 cells. It counts as functional, cell-based. In outline: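 IC50 values come from three independent experiments, each run in triplicate, and are reported as mean ± standard error.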

Usually pKi stands for the Ki on a negative log10 scale, so that one unit is a factor of ten. A high value points to a low Ki. By pIC50 is commonly meant −log10 of the IC50, conventionally taken in molar units. Low readings indicate a large IC50, high ones a small IC50.

pIC50, pKi: −log10 of the molar value. Where only a bound is given, the exact number is not on record here.

Sequence of Cannabinoid receptor 2 (P34972 whole entry): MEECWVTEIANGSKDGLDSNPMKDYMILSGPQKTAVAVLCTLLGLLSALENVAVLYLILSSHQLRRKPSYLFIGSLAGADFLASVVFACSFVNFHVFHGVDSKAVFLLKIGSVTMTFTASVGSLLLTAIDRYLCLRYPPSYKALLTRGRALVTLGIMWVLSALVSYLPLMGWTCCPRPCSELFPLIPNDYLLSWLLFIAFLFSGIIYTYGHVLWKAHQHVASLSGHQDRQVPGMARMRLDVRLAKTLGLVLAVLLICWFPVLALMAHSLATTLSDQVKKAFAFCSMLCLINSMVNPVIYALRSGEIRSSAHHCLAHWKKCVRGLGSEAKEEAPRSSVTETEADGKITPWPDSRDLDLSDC
Sequence of Cannabinoid receptor 1 (P20272 whole entry): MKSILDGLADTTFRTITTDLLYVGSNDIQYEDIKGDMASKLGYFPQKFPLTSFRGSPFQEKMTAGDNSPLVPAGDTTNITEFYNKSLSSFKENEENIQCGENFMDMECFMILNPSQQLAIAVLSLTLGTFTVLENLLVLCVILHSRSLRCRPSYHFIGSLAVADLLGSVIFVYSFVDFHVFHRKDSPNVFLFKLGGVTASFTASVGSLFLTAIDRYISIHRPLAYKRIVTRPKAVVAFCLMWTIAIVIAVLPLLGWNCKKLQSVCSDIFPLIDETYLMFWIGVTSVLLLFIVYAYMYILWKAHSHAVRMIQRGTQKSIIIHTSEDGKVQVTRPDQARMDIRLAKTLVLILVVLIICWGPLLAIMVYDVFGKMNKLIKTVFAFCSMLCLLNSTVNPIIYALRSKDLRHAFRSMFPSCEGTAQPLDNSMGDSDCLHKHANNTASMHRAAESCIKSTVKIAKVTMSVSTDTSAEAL

For the molecule `CCCCC/C=C\C/C=C\C/C=C\C/C=C\CCCC(=O)OCC1CCOC1` (configuration not stated), the pKi was under 6.00 on Cannabinoid receptor 2 and under 5.30 in experiment [1].
Regarding `CCCCC/C=C\C/C=C\C/C=C\C/C=C\CCCC(=O)OCc1cccs1`, the IC50 result in the experiment on U-937 [2] is listed as “Not Active”. Also, the pKi was under 6.00 on Cannabinoid receptor 2, under 5.30 in experiment [1] and under 6.00 at Cannabinoid receptor 1.
In the case of `CCCCC/C=C\C/C=C\C/C=C\C/C=C\CCCC(=O)NCc1ccoc1`, in the experiment with U-937 [3], the pIC50 is 6.10. In addition, the values for the pKi (at Cannabinoid receptor 2; in experiment [1]; on Cannabinoid receptor 1) were 7.17, under 5.30 and under 6.00, respectively.
In turn, `CCCCC/C=C\C/C=C\C/C=C\C/C=C\CCCC(=O)NCCO` [ANANDAMIDE] had a pKi in experiment [1] of 6.77.
In the case of `CCCCC/C=C\C/C=C\C/C=C\C/C=C\CCCC(=O)Nc1ccc(O)cc1`, the pIC50 with U-937 [3] is 5.40. Besides, the pKi on Cannabinoid receptor 2 is under 6.00; in experiment [1], under 5.30; on Cannabinoid receptor 1, under 6.00.
For `CCCCC/C=C\C/C=C\C/C=C\C/C=C\CCCC(=O)NCC1CCCO1` (configuration not stated), the pIC50 in the experiment with U-937 [3] was 5.10. In addition, the values for the pKi (at Cannabinoid receptor 2; in experiment [1]; at Cannabinoid receptor 1) were under 6.00, under 5.30 and under 6.00, respectively.
For the molecule `CCCCC/C=C\C/C=C\C/C=C\C/C=C\CCCC(=O)NCc1cccn1C`, in the experiment on U-937 [3], the pIC50 is 5.30. The pKi on Cannabinoid receptor 2 is 7.15; in experiment [1], under 5.30; on Cannabinoid receptor 1, 6.91.
`CCCCC/C=C\C/C=C\C/C=C\C/C=C\CCCC(=O)OCC1CCCO1` (configuration not stated) showed a pIC50 in the experiment on U-937 [3] of 4.74. For the same molecule, the negative-log Ki (pKi) at Cannabinoid receptor 2 is under 6.00; in experiment [1], under 5.30; at Cannabinoid receptor 1, under 6.00.
`CCCCC/C=C\C/C=C\C/C=C\C/C=C\CCCC(=O)NCc1cccs1` had a pIC50 with U-937 [3] of 5.24. Further, the values for the pKi (at Cannabinoid receptor 2; in experiment [1]; at Cannabinoid receptor 1) were under 6.00, under 5.30 and under 6.00, respectively.
The molecule `CCCCC/C=C\C/C=C\C/C=C\C/C=C\CCCC(=O)OCc1ccoc1` had a pIC50 in the experiment on U-937 [3] of 4.85. For the same molecule, the pKi was under 6.00 on Cannabinoid receptor 2, over 5.30 in experiment [1] and under 6.00 at Cannabinoid receptor 1.
Molecule `CCCCC/C=C\C/C=C\C/C=C\C/C=C\CCCC(=O)OCc1ccco1` gave a pIC50 in the experiment on U-937 [3] of 4.62. Further, the pKi was under 6.00 on Cannabinoid receptor 2, under 5.30 in experiment [1] and under 6.00 at Cannabinoid receptor 1.
In the experiment on U-937 [3], `CCCCC/C=C\C/C=C\C/C=C\C/C=C\CCCC(=O)OCc1ccsc1` had a pIC50 of 5.52. In addition, the pKi is under 6.00 at Cannabinoid receptor 2, under 5.30 in experiment [1] and under 6.00 at Cannabinoid receptor 1.
`CCCCC/C=C\C/C=C\C/C=C\C/C=C\CCCC(=O)NCc1ccco1` gave a pIC50 in the experiment on U-937 [3] of 5.30. Moreover, the pKi was under 6.00 at Cannabinoid receptor 2, over 5.30 in experiment [1] and under 6.00 at Cannabinoid receptor 1.
